Assay results: publication PMC4244684 (The Journal of biological chemistry, 2007)
No end group written: not given here.

Molecular target: Su(dx) WW4 (Drosophila melanogaster, UniProt Q9Y0H4)
Assay: ITC binding of peptides to Su
Outline: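 Cleaved Su(dx) WW4 (GST fusion from E. coli BL21, glutathione-bead purified, PreScission-cleaved, dialysed overnight into ITC buffer) at 15–35 μm in cell; 1–1.5 mm peptide titrated in. Peptide and protein concentrations set by denaturing Trp/Tyr UV absorbance. 50 mm phosphate, 150 mm NaCl, pH 7.4, degassed; 25 °C. Dilution-corrected heats fitted for ΔH and Ka, n fixed at 1.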

Sequence of Su(dx) WW4 (Q9Y0H4 515-557): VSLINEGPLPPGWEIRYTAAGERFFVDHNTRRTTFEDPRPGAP

AKQPPSYEDC [N2]
Kd: 45 ± 3 µM

AKQPPSYEDCIK [N1]
Kd: 45 ± 2 µM
